Bioassay records: PubChem, Sanford-Burnham Center for Chemical Genomics
Only some compounds are listed: those with a hit (about 1.7% of all), similar ones and a draw of the others.
MLLE-PAM2 inh = inhibitors of PABP1 MLLE–PAM2 peptide binding, primary screen, biochemical, fluorescence polarization, FITC-PAM2, GST-MLLE | 360,000 tested, 0.36% active | Polyadenylate-binding protein 1 (Homo sapiens), P11940 | AID 588489, 2011 | inhibition, % at 20 µM; in the data active means inhibition above about 35%, passing the limit was not always enough
SKN-1 block = suppressors of acrylamide-induced Pgst-4::GFP reporter in worms, primary screen, SKN-1 inhibitor project, whole organism, uHTS, GFP/RFP fluorescence ratio, strain VP596; C. elegans VP596 Pgst-4::GFP/RFP ratio, 24 h; inhibition, % at 21.8 µM; 360,000 tested, 0.49% active;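 active means interference check ratio from 0.5 to 1.5 plus GFP to RFP signal ratio inhibition reaching or exceeding a fixed threshold, cut at about 30% in these data, passing the limit was not always enough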
MT1-MMP act inh = blockers of MT1-MMP proenzyme processing, primary screen, HT1080 RFP-PRO-GFP cells, GFP/RFP fluorescence. Matrix metalloproteinase-14 (Homo sapiens), P50281. GFP/RFP ratio fluorescence, overnight; percent of plate control window, DMSO zero. GFP/RFP ratio change, % at 20 µM. 360,000 tested, 0.061% active. AID 651647, 2012;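 active means GFP/RFP ratio change of at least 30% with cell ATP level not reduced by more than half and red fluorescence within 50% of control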
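Assay system: HT1080 RFP-PRO-GFP cells | Dosing: 20 µM single dose, 1% DMSO | Incubation: Cells overnight before dosing, compound overnight, 37 °C, 5% CO2 | Evaluation: GFP/RFP fluorescence ratio | Control set: DMSO-only wells and HT1080 RFP-L50D-GFP cell wells as references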
PABP polyA inh = PABP poly(A) RNA binding inhibitors, primary screen, biochemical, fluorescence polarization, uHTS. inhibition, % at 35 µM. 290,000 tested, 1% active. Polyadenylate-binding protein 1 (Homo sapiens), P11940;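 further: calls also rest on retests at 20 µM and on dose response follow-up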
eIF4H FP inh = human eIF4H binding inhibitors, primary screen, translation initiation inhibitor project, biochemical, uHTS, fluorescence polarization; Eukaryotic translation initiation factor 4H (Homo sapiens), Q15056; AID 2012, 2009; inhibition, % at 35 µM; eIF4H fluorescence polarization binding assay; 290,000 tested, 0.94% active;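 further: calls also rest on retests at 20 µM and on dose response follow-up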
Large screens that a line does not name were inactive; ! = a repeat was not active. Unless noted, how the calls were made is not given here.

CC(NC(=O)c1ccccc1)C(=O)N/N=C/c1ccco1 (stereo not given)	none
Fc1cccc2sc(Nc3nnc(-c4ccco4)o3)nc12	PABP polyA inh active, eIF4H FP inh 60.7
CC(S(=O)(=O)c1ccccc1)S(=O)(=O)c1ccccc1	none (no result: PABP polyA inh, eIF4H FP inh)
O=C(O)c1cc(N2CCCC2)ccn1	none (no result: PABP polyA inh, eIF4H FP inh)
CCN(c1ccccc1)S(=O)(=O)c1cccc(C(=O)Nc2ccc(C)cn2)c1	SKN-1 block 48
COc1ccc(NC(=O)CCN2CC(C)OC(C)C2)c(OC)c1 (stereo not given)	none
CC(=O)Nc1ccc(NC(=O)CC2SC(=O)N(CC(=O)c3ccccc3)C2=O)cc1 (stereo not given)	none
Clc1ccc(-n2nnc(-c3cccnc3)n2)cc1Cl	SKN-1 block 59.0
Cc1ccc2cc3cc(C(=O)N4CC(C)CC(C)C4)oc3nc2c1 (stereo not given)	SKN-1 block 38.8
Clc1ccc(-n2nnc(-c3nccs3)n2)cc1Cl	SKN-1 block 60.6
COc1ccc([C@H]2N[C@]3(CCCN(Cc4ccc(F)cc4)C3=O)[C@H]3C(=O)N(C)C(=O)[C@@H]23)cc1	none (no result: PABP polyA inh, eIF4H FP inh)
O=C(O)CCC(=O)Nc1ccc(N2CCCCC2)c(C(=O)O)c1	none
CCC(Cc1ccccc1)OC(=O)c1ccccc1C(=O)O (stereo not given)	none (no result: PABP polyA inh, eIF4H FP inh)
O=C1c2ccccc2COc2ccc(O)cc21	eIF4H FP inh 51
Cc1ccc(CN2[C@@H](CC3CCCCC3)COCCS2(=O)=O)cc1	none
CCOC(=O)c1c(S(=O)(=O)NCC(=O)NCc2cccc(C)c2)c(C)n(C)c1C	none
COc1cc(C2Nc3cccc4cccc(c34)N2)cc(OC)c1O	none
O=C(Nc1cccc(Oc2ccccc2)c1)C1Cc2c(-c3ccc4c(c3)OCO4)ccnc2O1 (stereo not given)	SKN-1 block 36 (no result: PABP polyA inh, eIF4H FP inh)
CC(C(=O)Nc1nncs1)N1C(=O)C2C3C=CC(C3)C2C1=O (stereo not given)	PABP polyA inh active, eIF4H FP inh inconclusive
CCN1/C(=C/c2ccc3cc(C)cc(C)c3[n+]2CC)Sc2cc(C)ccc21	none
Cc1ccccc1-n1ncc2c1CC(C)(C)CC2NC(=O)CCC(F)(F)F (stereo not given)	none
O=c1[nH]c(CN2CCOCC2)nc2ccccc12	none
Cc1ccn2cc(CC(=O)O)nc2c1	PABP polyA inh 43, eIF4H FP inh inconclusive
COCCCNC(=O)c1cn(CC(C)C)c(=O)c2c1c1ccccc1n2C	SKN-1 block 50
CCN(CCO)c1nc(SC)nc2c1sc1nc(-c3ccco3)c3c(c12)CCC3	PABP polyA inh 73, eIF4H FP inh 85
COc1ccccc1C1CC(c2cccs2)=NN1C(=O)CCC(=O)O (stereo not given)	none
Cc1ccc(-c2cc(-c3ccc(Cl)cc3)c(C#N)c(N)n2)o1	none
Cc1[nH]c2ccccc2c1C1=NNC(=Nc2ccc(F)cc2)SC1	PABP polyA inh 86, eIF4H FP inh active
Cc1c(-c2ccc(Cl)cc2Cl)nc2ccccc2c1C(=O)NCCN1CCOCC1	none
O=C(NCCc1nc(-c2ccccc2Cl)no1)c1ccccc1	none (no result: PABP polyA inh, eIF4H FP inh)
N#C/C(=N\Nc1ccc([N+](=O)[O-])cc1)C(N)=S	SKN-1 block 39
CC(Sc1ccccc1)C(=O)NCC1COc2ccccc2O1 (stereo not given)	none (no result: PABP polyA inh, eIF4H FP inh)
Cc1cc(C(=O)CSc2ncnc3ccccc23)c(C)n1C1CC1	none (no result: PABP polyA inh, eIF4H FP inh)
CCCc1cc(C(=O)N2CCN(c3ccc(C(F)(F)F)cn3)CC2)sc1C	none
Cc1c(OC(=O)CNC(=O)OC(C)(C)C)ccc2c3c(c(=O)oc12)CCC3	SKN-1 block 45
COCCCn1c(=O)c2ccccc2n(Cc2ccc(C)cc2)c1=O	none
COc1ccc(C(=O)COC(=O)c2cccnc2Cl)c(OC)c1	eIF4H FP inh 59
Cc1csc(=O)n1CCC(=O)OCC(=O)NNC(=O)c1ccc(Cl)cc1	MLLE-PAM2 inh 45 (no result: PABP polyA inh, eIF4H FP inh)
C=CCn1c(C)cc(C(=O)CSc2nc3ccccc3o2)c1C	PABP polyA inh 79, eIF4H FP inh 70
Cc1cc(-c2csc(NC(=O)c3ccc(=O)n(C)n3)n2)c(C)n1CC1CCCO1 (stereo not given)	SKN-1 block 39
COc1ccc(/C=N/Nc2ccccn2)c(OC)c1OC	PABP polyA inh 61, eIF4H FP inh 1.9
CCCOC(=O)Nc1cc(OC)ccc1[N+](=O)[O-]	none
O=C(NNC(=O)c1ccccc1Br)c1ccc2nc[nH]c2c1	PABP polyA inh 69, eIF4H FP inh 84
CCn1c2ccccc2c2cc(N)ccc21	PABP polyA inh 56, eIF4H FP inh 72
O=C(CSc1nc2ccccc2o1)c1ccccc1	none
O=C(O)CCC(=O)Nc1ccc2c(c1)Cc1cc(NC(=O)CCC(=O)O)ccc1-2	eIF4H FP inh 59
O=C(NCCC(=O)N1CCCC(C(F)(F)F)C1)c1ccccc1Cl (stereo not given)	none
O=C1CC(Sc2ncccn2)C(=O)N1c1ccccc1 (stereo not given)	none
CCOC(=O)N1CCC2(CC1)C(C#N)=C(N)Oc1c2c(C)nn1-c1cccc(Cl)c1	PABP polyA inh 72, eIF4H FP inh 71
COc1cccc(-n2cnnn2)c1	SKN-1 block 40
O=C1C=C(/C=C/C2C=CC=CC2)C[C@@H](c2ccc(Cl)cc2)C1 (stereo not given in full)	none (no result: PABP polyA inh, eIF4H FP inh)
CN(CC(=O)Nc1cccc(F)c1)C(=O)CNS(=O)(=O)c1ccc(N(C)C)c([N+](=O)[O-])c1	MLLE-PAM2 inh 46 (no result: PABP polyA inh, eIF4H FP inh)
CCC12CCCN3CCc4c(n(c5ccccc45)C(O)(C(=O)OC)C1)C32 (stereo not given)	PABP polyA inh 56.4, eIF4H FP inh 95.8
O=C(CN(CC1CCCO1)C(=O)CNS(=O)(=O)c1ccc(F)cc1)NC1CCCCC1 (stereo not given)	none
O=C(CSc1nc2ccccc2o1)c1ccc2c(c1)OCCO2	SKN-1 block 37
Cc1ccc(/C=C2/SC(=Nc3ccc(F)cc3)NC2=O)s1	SKN-1 block 40
CCCCC/C=C/C1=CC(=O)C[C@H](c2ccc(OC)c(OC)c2)C1	none (no result: PABP polyA inh, eIF4H FP inh)
Cc1oc(C)c2c(=O)ccc3c(c12)OC(N)=C(C#N)C3c1ccc(F)cc1 (stereo not given)	PABP polyA inh 112, eIF4H FP inh 70
O=C(Nc1ccc(O)cc1)c1ccc2c(c1)C(=O)N(Cc1ccco1)C2=O	none
COc1cccc(CN2C(=NC(=O)C3CCCO3)SC3CS(=O)(=O)CC32)c1 (stereo not given)	none (no result: PABP polyA inh, eIF4H FP inh)
O=c1[nH]c(-[n+]2ccccc2)c(/C=N/N=C(\[O-])c2ccccc2)s1	none
COc1cccc(/C=C/C(=O)c2ccc(NC3=NCCCS3)cc2)c1	PABP polyA inh 73, eIF4H FP inh active
